The values below come from ChEMBL document CHEMBL4513216, “Probing the Open Global Health Chemical Diversity Library for Multistage-Active Starting Points for Next-Generation Antimalarials” (ACS Infect Dis, 2020).

The data set is described as follows: Toxicity liver stage against HepG2, at 10uM. Type of data set: cell-based. Also noted: test concentration 10 uM, cell line HepG2-A16-CD81EGFP. The conditions noted are these: human, HepG2-A16-CD81EGFP cells; read-out: INHIBITION
The method in brief: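 Uninfected HepG2-A16-CD81EGFP cells, 3 × 10^3 per well, 1536-well, plated on prespotted compound at 10 μM final, parasite-free screening media added to match infected plates; puromycin 10 μM positive, DMSO 0.5% negative; run in parallel with 48 h PbLuc assay at 37 °C, 5% CO2; viability by CellTiter-Glo luminescence, normalized to controls.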
As for `O=C(NC[C@@H]1CCCO1)c1cc(Br)cnc1N1CCCCC1`, the cytotoxicity at 10 µM is -1.69%.
Turning to `CN1C(=O)[C@H](OC(N)=O)[C@@H](C(=O)Nc2ccccc2)C12CCNCC2`, the cytotoxicity at 10 µM came to 2.73%.
As for `Cc1c(CC(C#N)C(=O)Nc2cccc(O)c2)cnn1C` (configuration not stated), the figure is 0.781%; as for `COc1coc(C(=O)Nc2nc(-c3cccnc3)cs2)cc1=O`, 2.66%.
Next, `COC(=O)C1CCCN1Cc1ccco1` (configuration not stated): 9.21%; `CN1CC2(CCN(C(=O)C3CCC3)CC2)COc2ccccc2S1(=O)=O`: 10.2%; `COC(=O)C(NC(=O)Nc1ccc(C(C)=O)cc1)C(C)C` (configuration not stated): 4.31%.
Turning to `CC(C)CCN1CN=C(NS(=O)(=O)c2ccc(F)cc2)NC1`, the cytotoxicity at 10 µM was -3.03%.
Regarding `O=C1CSC(c2ccsc2)c2sccc2N1` (configuration not stated), the cytotoxicity at 10 µM was 2.19%.
`COCCN1C(=O)[C@]2(CC[C@@H]3CN(C(=O)NC4CCCC4)C[C@@H]32)N=C1C`: the cytotoxicity at 10 µM was -8.85%.
Next, `CC(C)NC(=O)N1CCN(S(=O)(=O)C2CC2)CC2(CNC(=O)C2)C1` (configuration not stated): 1%.
As for `O=C1CCOC[C@]2(CN(Cc3ccccc3)C[C@H]2c2cccnc2)N1`, the figure is 4.73%; as for `CC(=O)N1CCOC(c2ccnc(N(C)C)n2)C1` (configuration not stated), 1.62%.
Next, `CC(C)N1CCC(c2cnc(-c3cn[nH]c3)cn2)CC1`: 5.36%; `O=C(O)c1ccccc1-n1cc(CN2CCOC(c3cc[nH]n3)C2)cn1` (configuration not stated): 3.33%.
As to `CC(=O)NC1CCc2ccc(S(=O)(=O)NCc3ncccc3C)cc21` (configuration not stated), the cytotoxicity at 10 µM is 10.4%.
As for `CNc1ncc(CN2CCCC2c2[nH]ncc2C(=O)N(C)C)cn1` (configuration not stated), the figure is 2.91%; as for `Cc1cc(-c2cccnc2)nc(C2CCCN2S(C)(=O)=O)n1` (configuration not stated), 4.36%.
Next, `Cc1cc(C)nc(N2CCC(C(=O)Nc3ccc(C(C)C)cc3)CC2)n1`: -3.02%; `COCCCNC(=O)c1ccccc1-n1cc(CN(C)C)cn1`: -22.4%.
Turning to `Cc1noc(CNC(=O)c2ccccc2-n2cc(CN)cn2)n1`, the cytotoxicity at 10 µM was -19.6%.
Take `O=C(Nc1nncs1)C1CSCN1C(=O)C1CCCC1` (configuration not stated): the cytotoxicity at 10 µM is 11.3%.
As for `CSc1cccc(NC(=O)CCC(=O)Nc2nccs2)c1`, the figure is -5.05%; as for `COCCN(C(=O)c1cc(C)no1)c1ccc(C#N)cc1`, 6.51%.
Regarding `CCN(C)Cc1cccc(CNC(=O)CSCc2ccccn2)c1`, the cytotoxicity at 10 µM was determined as 1.61%.
With `O=C(NCc1cccc(F)c1)c1cccc(C(=O)N2CCCC2)n1`, the cytotoxicity at 10 µM was 5.79%.
Consider `Cc1noc(C)c1CN(C)CC1CC(C2CCCCC2)=NO1` (configuration not stated), for which the cytotoxicity at 10 µM was 3.72%.
As for `CCNC(=O)C1CCCN(c2ccc3ccc(F)cc3n2)C1` (configuration not stated), the cytotoxicity at 10 µM was -1.69%.
As to `CC(Cc1cccc(F)c1)C(=O)NS(=O)(=O)c1ccc(F)cc1` (configuration not stated), the cytotoxicity at 10 µM was found to be 5.58%.
Next, `Cc1cc(C2CCCN(Cc3ncc(C)o3)C2)n[nH]1` (configuration not stated): 4.63%; `Cc1cnn(CCNCc2cc(-c3ccccc3)no2)c1`: -3.03%.
As for `O=C(N1CCSCC1)C1(O)Cc2ccccc2C1`, the figure is 6.35%; as for `O=S(=O)(CCN1CCCC1Cn1cccn1)c1ccccc1` (configuration not stated), -11.9%.
As to `CCNC(=O)Nc1c(C)cnn1Cc1cc(F)ccc1F`, the cytotoxicity at 10 µM amounted to 5.28%.
Regarding `CC(CO)CSc1ncnc2[nH]ncc12` (configuration not stated), the cytotoxicity at 10 µM is -12.3%.
Next, `CCC(CC)(CCO)CNC(=O)c1ccon1`: 6.27%; `O=C(O)c1cc2c(c(S(=O)(=O)N(CCCO)c3ccccc3)c1)CCC2`: 6.58%; `CN(Cc1ccccc1NCc1cscn1)C(=O)c1cccs1`: 0.503%.
As for `CN(C(=O)COCc1ccccc1)C1CCN(CC2CCOC2)CC1` (configuration not stated), the figure is -3.7%.
Next, `CN1CCCC(N2CCN(c3nc4ccccn4c3C#N)CC2)C1` (configuration not stated): 1.52%; `CN1CCCC(N2CCN(c3cc(C(F)(F)F)ccn3)CC2)C1` (configuration not stated): 5.12%; `Cc1cc(C(=O)CN2CCN(c3nccs3)CC2)c(C)n1C1CC1`: 10.6%.
For the compound `c1cc(CN2CCN(Cc3ccon3)C3(CCCCC3)C2)no1`, the cytotoxicity at 10 µM is -16.7%.
Turning to `N#CCCN(CCN1CCOCC1)Cc1ccc(F)c(Br)c1`, the cytotoxicity at 10 µM is -5.01%.
As for `O=C(CN1CCSCC1c1ccccc1)N1CCOCC1` (configuration not stated), the figure is -5.88%.
As for `Cc1nn(C)c(C)c1CNC1CCOc2ccccc21` (configuration not stated), the figure is 7.75%.
For `Cc1nn(C)c(N(C)C)c1CNCC(O)c1ccccc1` (configuration not stated), the cytotoxicity at 10 µM was -0.989%.
Next, `CCCn1ccc2ccc(NC(=O)N(C)CCOC)cc21`: 1.31%; `COCCn1c2c(ccc1=O)CCN(C(=O)C1CC=CC1)CC2`: 4.77%.
As for `O=C(Nc1cccnc1)[C@H]1CN(Cc2cccs2)C[C@H]2OCC[C@@H]12`, the figure is -109%; as for `CN1CCN(Cc2cnc3n2CCN(C(=O)c2cnccn2)C3)CC1`, -65.1%; as for `CN(C)[C@@H]1CCN(C(=O)c2ccccn2)[C@H]1Cc1cnn(C)c1`, -70%.
Take `Cc1occc1C(=O)N1CCc2ncnc(C3CCOC3)c2CC1` (configuration not stated): the cytotoxicity at 10 µM was -85%.
Turning to `OCCC1CN(c2nc(-c3cccnc3)nc3c2CCNCC3)CCO1` (configuration not stated), the cytotoxicity at 10 µM is -2.64%.
Turning to `CCCOC(=O)N1CCc2cccc(S(=O)(=O)N3CCOCC3)c2C1`, the cytotoxicity at 10 µM was -6.85%.
As for `Cn1cccc1-c1cc(C(=O)N2CCCCC2c2ccc(F)cc2)[nH]n1` (configuration not stated), the figure is -2.8%; as for `O=C(Cn1ccc2ncccc2c1=O)N1CCSCC1`, -3.06%; as for `CSCc1noc(-c2nc3c([nH]2)CCCNC3=O)n1`, -2.48%.
Next, `COCCn1cncc1CN1CCCC(C(=O)Cc2ccccc2)C1` (configuration not stated): -6.55%; `CCc1nc(CN(C)c2nccc(N3CCCC(O)C3)n2)no1` (configuration not stated): 0.324%.
Next, `CNC(=O)[C@@H]1C[C@@H](NC(=O)c2ccc(OC)o2)CN1Cc1sccc1C`: 2.29%; `CN(C)C(C(=O)NCCS(=O)(=O)N(C)C)c1cccc(F)c1` (configuration not stated): 2.73%; `CN(C)CCCn1ccc(-c2cccc(-c3ccccn3)c2)n1`: -6.02%.
As for `COc1ccc(F)c(F)c1CN1CC(=O)N(c2ccccc2C)CC1C` (configuration not stated), the cytotoxicity at 10 µM was -0.121%.
As for `CCC(=O)c1ccc(OCC(=O)N(C)C(C)c2ccon2)cc1` (configuration not stated), the figure is 1.71%.
Take `C=Cc1ccc(C(=O)NC2CCCc3nc(N(C)C)ncc32)cc1` (configuration not stated): the cytotoxicity at 10 µM was determined as 8.18%.
Take `Cn1c(CCC(=O)N2CCCC3(CC2)CNC(=O)O3)nc2cccnc21` (configuration not stated): the cytotoxicity at 10 µM is -3.56%.
Next, `Cc1nc(N2CCN3CCCCC3C2)nc2cc(S(C)(=O)=O)ccc12` (configuration not stated): -6.25%; `COCCN(Cc1cnn(C)c1)C(=O)C1CCC(=O)N(C2CCCC2)C1` (configuration not stated): 6.11%.
Next, `O=C1CC(c2ncc(-c3ccc4c(c3)OCCO4)[nH]2)CN1C1CCCC1` (configuration not stated): 10.8%.
Turning to `O=C(CCC(F)(F)F)N1CCCC(CO)(CC2CC2)C1` (configuration not stated), the cytotoxicity at 10 µM is 2.75%.
`Cc1ccn2c(F)c(C(=O)N3CCC4(CCC(=O)N(C)C4)CC3)nc2c1`: the cytotoxicity at 10 µM came out at 5.96%.
In the case of `CN(C)c1ncc2c(n1)CCCC2NC(=O)c1ccsc1` (configuration not stated), the cytotoxicity at 10 µM is 10%.
Turning to `CCn1cc(CN2CCCn3nc(CNC(=O)N(C)C)cc3C2)cn1`, the cytotoxicity at 10 µM is 6.99%.
Next, `CCN(Cc1nc(COC)no1)C[C@]1(O)CCCN2CCCC[C@@H]21`: -0.124%; `NCCn1cc(C(=O)NCc2ccccc2-n2cccn2)nn1`: -2.34%; `Cc1nc(C)n(C2CCCN(C(=O)c3ccc4nccn4c3)C2)n1` (configuration not stated): -12%.
For the compound `O=C(c1ccc(Cn2ccccc2=O)o1)N1CCSCC1`, the cytotoxicity at 10 µM is -14.8%.
Regarding `COc1ncccc1CNC(=O)c1ccc(C)[nH]c1=O`, the cytotoxicity at 10 µM was -2.22%.
Next, `Cn1cc(NC(=O)N2CCC(Cc3ccccc3)CC2)ccc1=O`: 1.07%.
On to `O=C(NCCCn1cncn1)N1CCCCCC1`, for which the cytotoxicity at 10 µM is -7.1%.
Regarding `CCCc1nc(C(C)(C)NC(=O)C2CC(=O)N(CC3CC3)C2)no1` (configuration not stated), the cytotoxicity at 10 µM is -3.61%.
Next, `CCOC(=O)c1sc2ccsc2c1CNC(=O)C(C)(C)C#N`: -4.42%; `Cc1csc(C2CCCN(C(=O)c3cnc4n[nH]c(C)c4c3)C2)n1` (configuration not stated): -9.39%; `CCc1nc(-c2cncnc2C2CCCNC2)no1` (configuration not stated): 1.73%.
Next, `O=S1(=O)CCC(NCCn2cncc2-c2ccc3c(c2)CCCO3)C1` (configuration not stated): 2.97%; `COCC1CN(c2ccc(C)nn2)Cc2cnn(C)c21` (configuration not stated): 11.7%.
Consider `c1cncc(OC[C@]23COC[C@H]2CN(C2CCC2)C3)c1`, for which the cytotoxicity at 10 µM was found to be 4.64%.
Next, `CN1C(Cn2cccn2)C[C@@H]2CN(Cc3ccccn3)CC[C@@H]21` (some centres not stated): 0.763%.
With `COc1ccc(CN(Cc2ccco2)Cc2[nH]cnc2C)c(OC)c1`, the cytotoxicity at 10 µM is -1.57%.
As for `CC(C)CN1C(=O)C2(CCN(Cc3cccs3)C2)c2ccccc21` (configuration not stated), the figure is 10.1%; as for `Cc1ccccc1CC(=O)N1C[C@@H]2COC[C@]2(CN(C)C)C1`, 3.79%; as for `O=C(N1CCCC1)N1CCc2onc(COc3cccnc3)c2C1`, -75.6%.
Take `CCCS(=O)(=O)N1CCOCC2(CCN(c3ccccn3)C2)C1` (configuration not stated): the cytotoxicity at 10 µM worked out at 2.42%.
As for `Cc1c(C2CCCN(C(=O)c3ccncc3)C2)n2c(nc1=O)CCC2` (configuration not stated), the figure is -21.8%; as for `O=C(c1ccccn1)N1C[C@H]2CC[C@@H](C1)N(C(=O)c1ccsc1)C2`, 3.88%; as for `CC(C)CNC(=O)[C@H]1C[C@H]2CN(C(=O)NCCc3ccccc3)C[C@@H]1O2`, 1.22%.
